{
  "source": "paper PMC6982540",
  "about": "(Nature chemical biology, 2019)",
  "key": {"PTP1B-OX(P)": {"test_system": "PTP1B-OX(P)", "test": "SPR", "assay_type": "binding", "settings": "14-3-3ζ 5000 nM (Fig. 2c), HBS-N pH 7.4, 25 °C", "method_in_brief": "(§1)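 His-PTP1B (1–321) kept in TCEP. For oxidized, phosphorylated form: H2O2 oxidation (250 μM, 10 min, RT), desalting into reductant-free kinase buffer, AKT phosphorylation 16 h at 30°C. Captured on Ni2+-activated NTA chip (2.7 μM injected); reference cell had no NiCl2. 14-3-3ζ in HBS-N pH 7.4 injected at 30 μl/min, 3 min dissociation, 2 M NaCl regeneration, 25 °C.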"}, "reduced PTP1B (PTP1B-R)": {"test_system": "reduced PTP1B (PTP1B-R)", "test": "SPR", "assay_type": "binding", "settings": "14-3-3ζ 5000 nM (Fig. 2c), HBS-N pH 7.4, 25 °C", "method_in_brief": "as §1"}, "reduced PTP1B": {"test_system": "reduced PTP1B", "test": "in vitro pull-down of reduced PTP1B with 14-3-3ζ", "assay_type": "binding", "settings": "50 nM PTP1B-R, 5 μM 14-3-3ζ, pH 7.4, 2 hours at 4°C, immunoblot", "method_in_brief": "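Bacterial His-PTP1B (1–321) kept in 1 mM TCEP; GST-14-3-3ζ purified on glutathione agarose. Reduced PTP1B 50 nM with 14-3-3ζ 5 μM in HEPES binding buffer (BSA, Tween, pH 7.4), 2 h at 4°C. Glutathione agarose capture 1 h at 4°C, three washes, SDS-PAGE; immunoblot with anti-PTP1B and anti-GST.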"}, "[1]": {"test_system": "PTP1B–14-3-3ζ association", "assay_type": "cell-based"}, "14-3-3ζ": {"test_system": "14-3-3ζ", "test": "pTyr loop derived-peptide pulldown from HEK293T lysates, iTRAQ LC-MS/MS", "assay_type": "binding, human"}, "PTP1B [2]": {"test_system": "PTP1B", "test": "cysteinyl-labeling assay", "assay_type": "cell-based", "settings": "EGF 100 ng/ml, indicated times; three independent experiments"}, "PTP1B [3]": {"test_system": "PTP1B", "test": "PTP1B catalytic activity", "assay_type": "cell-based", "settings": "EGF 100 ng/ml, pNPP, N=3 independent experiments"}},
  "data": [
    {"compound": "14-3-3ζ: bacterially expressed, purified GST-14-3-3-ζ protein", "values": [
      {"measurement": "SPR binding of 14-3-3ζ to oxidized, phosphorylated PTP1B", "setting": "PTP1B-OX(P)", "value": "specifically binds to PTP1B in its oxidized and phosphorylated inactive state"},
      {"measurement": "SPR binding of 14-3-3ζ to active reduced PTP1B", "setting": "reduced PTP1B (PTP1B-R)", "value": "not to the active reduced form of the enzyme"},
      {"measurement": "interaction of 14-3-3ζ with reduced PTP1B, in vitro pull-down", "setting": "reduced PTP1B", "value": "no interaction occurred with reduced PTP1B"}
    ]},
    {"compound": "CC(=O)N[C@@H](CS)C(=O)O", "note": "[NAC, N-acetylcysteine, reference compound]", "values": [
      {"measurement": "PTP1B–14-3-3ζ association in cells, NAC", "setting": "[1]; NAC 1 mM, 1 h, EGF stimulation, two independent experiments (Fig. 1d)", "value": "Redox-dependent association between PTP1B and 14-3-3ζ was confirmed"}
    ]},
    {"compound": "CKNRNRYRDVS [pTyr loop-derived-peptide]", "values": [
      {"measurement": "enrichment of 14-3-3ζ by peptide bait (iTRAQ)", "setting": "14-3-3ζ; HEK293T lysate, 90 minutes at 4 °C, vs cysteine control beads", "value": "one of the most abundant proteins, and the most abundant 14-3-3 isoform"},
      {"measurement": "nature of interaction of unphosphorylated loop peptide with 14-3-3ζ", "setting": "14-3-3ζ; concluded from SPR compared with MS analysis", "value": "occurs indirectly via a protein intermediate"}
    ]},
    {"compound": "EGF: epidermal growth factor, 100 ng/ml, used to activate EGFR", "values": [
      {"measurement": "PTP1B–14-3-3ζ association following EGF", "setting": "[1]; EGF 100 ng/ml, 0-10 min, HEK293T, three independent experiments", "value": "transient association between PTP1B and 14-3-3ζ between 2 to 5 minutes"},
      {"measurement": "reversible oxidation (biotinylation) of PTP1B, EGF", "setting": "PTP1B [2]", "value": "PTP1B biotinylation was detected in a transient manner at 1 and 2 minutes"},
      {"measurement": "PTP1B activity after EGF 10 min", "setting": "PTP1B [3]", "value": "mostly recovered"}
    ]}
  ]
}
